Test results from ChEMBL document CHEMBL3046326, “Screening of dialkoxybenzenes and disubstituted cyclopentene derivatives against the cabbage looper, Trichoplusia ni, for the discovery of new feeding and oviposition deterrents” (J Agric Food Chem, 2007).

Tests used:
Trichoplusia ni [1] = assay: Oviposition deterrent activity against adult female Trichoplusia ni (cabbage looper) moths introduced along with male moths into oviposition cage containing compound pretreated cabbage leaves assessed as eggs laying on the leaf disks at 0.25% after 48 hr by oviposition choice bioassay; assay type: functional
Method in brief: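 Choice test with moths from larvae reared on normal diet from neonate to pupation. Pupae were sexed and held separately until emergence. Cabbage leaves were treated with test substance at 0.25% or left as control, and eggs per leaf were counted after 48 h. ODI = [(C − T)/(C + T)] × 100 from egg numbers on control and treated leaves.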

Trichoplusia ni [2] = assay: Toxicity against third-instar larval stage of Trichoplusia ni (cabbage looper) assessed as mortality measured after 24 hr by contact toxicity bioassay; assay type: functional
Method in brief: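 Third-instar larvae were hand-sprayed directly with test solutions in filter-paper-lined Petri dishes, then moved to dishes holding a small piece of artificial diet. Mortality was recorded at 24 h.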

Trichoplusia ni [3] = assay: Toxicity against third-instar larval stage of Trichoplusia ni (cabbage looper) assessed as mortality at 0.25% measured after 24 hr by contact toxicity bioassay; assay type: functional
Method in brief: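 Third-instar larvae were sprayed directly with test solution at 0.25% in filter-paper-lined Petri dishes. They were then moved to dishes holding a small piece of artificial diet. Mortality was scored 24 h after spraying. The test applied only to compounds giving >50% feeding deterrence at 50 µg/cm².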

Trichoplusia ni [4] = assay: Feeding deterrent activity against freshly molted third-instar larval stage of Trichoplusia ni (cabbage looper) after 3 to 5 hr by leaf disk choice bioassay; assay type: functional, organism-based
Method in brief: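 Choice test: freshly molted third instar larvae, starved 4–5 h, offered two leaf disks, one painted on each side with 10 µL test solution and one with carrier solvent only. Twenty-five larvae per treatment. Ended when ~50% of the control disk was eaten (normally 3–5 h). Consumed areas measured. DC50 derived by linear regression of at least four concentrations (3.12–25 µg/cm²).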

Trichoplusia ni [5] = assay: Feeding deterrent activity against freshly molted third-instar larval stage of Trichoplusia ni (cabbage looper), Trichoplusia ni at 50 ug/cm'2 after 3 to 5 hr by leaf disk choice bioassay; assay type: functional
Method in brief: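 Leaf disk choice with freshly molted third instar larvae starved 4–5 h. One disk was painted on each side with 10 µL solution giving 50 µg/cm², the other with carrier solvent. Twenty-five larvae per treatment, stopped at ~50% control disk consumption (3–5 h). Deterrence = [(C − T)/(C + T)] × 100 from consumed areas; mean ± SE, Tukey's test p < 0.05.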

Helicoverpa zea = assay: Larvicidal activity against Helicoverpa zea (corn earworm) assessed as growth inhibition at 3 mM/kg relative to control by chronic feeding bioassay; assay type: functional; conditions: read-out: GI

SMILES | Activity (Trichoplusia ni [1]) | LC50 (Trichoplusia ni [2]) | mortality (Trichoplusia ni [3]) | DC50 (Trichoplusia ni [4]) | Activity (Trichoplusia ni [5]) | inhibition of growth at 3000 µM (Helicoverpa zea)
CCOc1ccc(OCC)cc1 [1,4-DIETHOXYBENZENE] | 74.7% | 0.03% | 100% | 25.9 microg/cm2 | 80.8% | 
CCCOc1ccccc1OCC [1-ethoxy-2-propoxybenzene] | 28.7% |  | 6.7% | 24.1 microg/cm2 | 71% | 
CCCCCOc1cccc(OCC)c1 [1-ethoxy-3-pentoxybenzene] | 14.3% |  | 20% | 26.5 microg/cm2 | 69.8% | 
CCCOc1cccc(OCC)c1 [1-ethoxy-3-propoxybenzene] | 14.3% |  | 20% | 26.5 microg/cm2 | 69.8% | 
CCCCCOc1ccc(OCC)cc1 [1-ethoxy-4-pentoxybenzene] | 56.6% | 0.03% | 96.8% | 23.4 microg/cm2 | 90.7% | 
CCCCOc1ccccc1OCCC(C)C [1-isopentoxy-2-butoxybenzene] | 29.4% |  | 10% | 32.5 microg/cm2 | 66.9% | 
CCOc1ccccc1OCCC(C)C [1-isopentoxy-2-ethoxybenzene] | 29.4% |  | 10% | 32.5 microg/cm2 | 66.9% | 
COc1ccccc1OCCC(C)C [1-isopentoxy-2-methoxybenzene] | 29.4% |  | 10% | 32.5 microg/cm2 | 66.9% | 
CCCCCOc1ccccc1OCCC(C)C [1-isopentoxy-2-pentoxybenzene] | 29.4% |  | 10% | 32.5 microg/cm2 | 66.9% | 
CCOc1cccc(OCCC(C)C)c1 [1-isopentyloxy-3-ethoxybenzene] | 35.7% |  | 20.8% | 19.8 microg/cm2 | 82.6% | 
COc1cccc(OCCC(C)C)c1 [1-isopentyloxy-3-methoxybenzene] | 35.7% |  | 20.8% | 19.8 microg/cm2 | 82.6% | 
CCCCCOc1cccc(OCCC(C)C)c1 [1-isopentyloxy-3-pentoxybenzene] | 35.7% |  | 20.8% | 19.8 microg/cm2 | 82.6% | 
CCOc1ccc(OCCC(C)C)cc1 [1-isopentyloxy-4-ethoxybenzene] | 22.9% |  | 18.8% | 5.8 microg/cm2 | 100% | 
COc1ccc(OCCC(C)C)cc1 [1-isopentyloxy-4-methoxybenzene] | 22.9% |  | 18.8% | 5.8 microg/cm2 | 100% | 
CCCOc1ccc(OCCC(C)C)cc1 [1-isopentyloxy-4-propoxybenzene] | 22.9% |  | 18.8% | 5.8 microg/cm2 | 100% | 
CCOc1cccc(OC)c1 [1-methoxy-3-ethoxybenzene] | 70.2% |  | 16.7% | 61.5 microg/cm2 | 54.8% | 
CCCCCOc1cccc(OC)c1 [1-methoxy-3-pentoxybenzene] | 70.2% |  | 16.7% | 61.5 microg/cm2 | 54.8% | 
CCCOc1cccc(OC)c1 [1-methoxy-3-propoxybenzene] | 70.2% |  | 16.7% | 61.5 microg/cm2 | 54.8% | 
CCOc1ccc(OC)cc1 [1-methoxy-4-ethoxybenzene] | 6% | 0.03% | 23.3% | 34.6 microg/cm2 | 80.2% | 
CCCCCOc1ccc(OC)cc1 [1-methoxy-4-pentoxybenzene] | 6% |  | 23.3% | 34.6 microg/cm2 | 80.2% | 
CCCOc1ccc(OC)cc1 [1-methoxy-4-propoxybenzene] | 6% |  | 23.3% | 34.6 microg/cm2 | 53.4% | 
CCCCOc1ccccc1OCCC [1-propoxy-2-butoxybenzene] | 31.7% |  | 13.8% | 19.4 microg/cm2 | 100% | 
CCCCCOc1ccccc1OCCC [1-propoxy-2-pentoxybenzene] | 31.7% |  | 13.8% | 19.4 microg/cm2 | 100% | 
CCCCCOc1cccc(OCCC)c1 [1-propoxy-3-pentoxybenzene] | 2.7% |  | 50% | 21.5 microg/cm2 | 98% | 
CCCCCOc1ccc(OCCC)cc1 [1-propoxy-4-pentoxybenzene] | 9.6% |  | 53.1% | 39.7 microg/cm2 | 53.4% | 
CCCOc1cccc(OCCC(C)C)c1 [3-PROPOXY-1-ISOPENTOXYBENZENE] | 35.7% |  | 20.8% | 19.8 microg/cm2 | 82.6% | 
CCCOc1ccc(OCC)cc1 [4-ETHOXY-1-PROPOXYBENZENE] | 56.6% | 0.03% | 96.8% | 23.4 microg/cm2 | 53.4% | 
C=C1C(=O)O[C@@H]2[C@H]1CC[C@H](C)[C@]1(O)C=CC(=O)[C@@]21C [PARTHENIN] |  |  |  |  |  | 59%
